Source: ChEMBL document CHEMBL1121898, “Potential antiestrogens. Synthesis and evaluation of mammary tumor inhibiting activity of 1,2-dialkyl-1,2-bis(3'-hydroxyphenyl)ethanes” (1981)
Active and inactive are the calls of the source.

How the values were obtained:
Rattus norvegicus [1] = organism: Rattus norvegicus; assay: Complete remission of DMBA-induced hormone-dependent mammary carcinoma tumors in ovariectomised rats; format: functional
How it was run: (§1)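 Female SD rats bearing DMBA-induced, hormone-dependent mammary adenocarcinoma, with at least one tumor >140 mm², were grouped in tens. Dosing was sc per kg body weight: a single dose daily Monday–Thursday and a double dose Friday. Ovariectomy served as the comparison arm. Complete remission was defined as a tumor no longer palpable. Body weight and tumor area changes were also recorded.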

Rattus norvegicus [2] = organism: Rattus norvegicus; assay: Progression of DMBA-induced hormone-dependent mammary carcinoma tumors in rats at 4.5 mg; format: functional
[3] = target: T1, Estrogen receptor (Mus musculus) (UniProt O08537+P19785); assay: Estrogenic activity in uterotrophic test in mice at 3 ug; format: functional
T1 sequence (O08537 whole entry, looked up): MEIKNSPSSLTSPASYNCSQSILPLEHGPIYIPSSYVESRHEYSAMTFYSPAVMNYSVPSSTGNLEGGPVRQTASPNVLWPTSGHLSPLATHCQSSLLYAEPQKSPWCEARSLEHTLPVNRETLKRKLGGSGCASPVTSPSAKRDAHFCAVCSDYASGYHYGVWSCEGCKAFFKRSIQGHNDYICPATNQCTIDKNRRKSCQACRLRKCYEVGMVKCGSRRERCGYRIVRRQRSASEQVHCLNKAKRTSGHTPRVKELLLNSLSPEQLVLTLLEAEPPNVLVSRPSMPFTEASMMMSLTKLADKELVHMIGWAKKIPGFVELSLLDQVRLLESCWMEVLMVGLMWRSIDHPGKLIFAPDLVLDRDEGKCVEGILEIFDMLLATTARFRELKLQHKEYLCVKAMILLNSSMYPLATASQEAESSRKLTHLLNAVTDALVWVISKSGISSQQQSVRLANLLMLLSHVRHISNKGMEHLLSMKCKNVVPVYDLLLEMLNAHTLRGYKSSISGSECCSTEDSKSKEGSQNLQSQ
T1 sequence (P19785 whole entry, looked up): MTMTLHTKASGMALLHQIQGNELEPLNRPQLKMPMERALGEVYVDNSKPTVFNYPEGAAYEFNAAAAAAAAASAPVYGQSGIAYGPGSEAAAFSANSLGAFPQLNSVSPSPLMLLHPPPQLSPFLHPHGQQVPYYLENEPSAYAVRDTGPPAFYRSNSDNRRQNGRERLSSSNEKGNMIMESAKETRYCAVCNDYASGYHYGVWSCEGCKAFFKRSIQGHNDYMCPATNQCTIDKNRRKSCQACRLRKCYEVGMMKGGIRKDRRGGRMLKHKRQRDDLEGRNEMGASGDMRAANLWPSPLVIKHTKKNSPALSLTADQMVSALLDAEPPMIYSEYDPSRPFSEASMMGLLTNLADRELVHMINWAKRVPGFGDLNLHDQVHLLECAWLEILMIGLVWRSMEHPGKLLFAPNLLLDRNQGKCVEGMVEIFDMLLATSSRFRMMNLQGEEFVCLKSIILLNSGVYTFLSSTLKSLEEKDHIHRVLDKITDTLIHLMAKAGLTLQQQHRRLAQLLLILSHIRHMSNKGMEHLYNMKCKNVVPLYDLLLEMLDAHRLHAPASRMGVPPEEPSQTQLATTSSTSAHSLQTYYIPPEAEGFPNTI
How it was run: (§2)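 Uterine growth stimulation in immature female NMRI mice, 20 days old (14.5 ± 1.2 g), 10 per group. Test compound in 0.1 mL olive oil was given sc daily for 3 days. Uteri were excised 24 h after the final injection and weighed. Effect is reported as mean ± SD.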

[4] = target: T1, Estrogen receptor (Mus musculus); assay: Antiestrogenic activity in uterotrophic test in mice at 50 ug; format: functional
How it was run: (§3)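 Immature female NMRI mice, 20 days old (14.5 ± 1.2 g), randomly grouped 10 per group. Each received a daily sc injection for 3 days of 0.1 mL olive oil solution containing test compound, together with estrone to stimulate uterine growth. Uteri were removed 24 h after the last injection and weighed. Results are reported as % inhibition of the estrone-stimulated uterine weight gain, mean ± SD.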

[5] = target: T1, Estrogen receptor (Mus musculus); assay: Estrogenic activity in uterotrophic test in mice at 900 ug; format: functional
How it was run: (§4)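 Immature (20-day-old) female NMRI mice, 14.5 ± 1.2 g, randomized into groups of 10. Given the test compound sc daily for 3 days in 0.1 mL olive oil. Uteri removed 24 h after the last injection; uterine weight taken as the read-out, means ± SD. Dose in μg.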

Rattus norvegicus [6] = organism: Rattus norvegicus; assay: Percent change in DMBA-induced hormone-dependent mammary carcinoma tumor area in ovariectomised rats after 28 days; format: functional
How it was run: (§5)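 DMBA-induced, hormone-dependent mammary adenocarcinoma in SD rats, with ovariectomy as the treatment. Rats bearing at least one tumor >140 mm² were placed in groups of ten. Tumors were counted at the start and as new tumors. Responses were scored as complete remission, partial remission (≥50% size reduction), no change or progression, with % change in tumor area and body weight.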

Rattus norvegicus [7] = organism: Rattus norvegicus; assay: Initial tumor number of DMBA-induced hormone-dependent mammary carcinoma in rats at 4.5 mg; format: functional
How it was run: (§6)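 DMBA-induced, hormone-dependent mammary adenocarcinoma in SD rats. Rats bearing at least one tumor >140 mm² were placed in groups of ten. Compound was given sc as a single dose (mg/kg) daily Monday–Thursday and a double dose on Friday. Tumors were counted at the start and as new tumors; responses were scored as complete remission (not palpable), partial remission (≥50% reduction), no change or progression. Tumor area and body weight were recorded as % change.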

Rattus norvegicus [8] = organism: Rattus norvegicus; assay: Partial remission of DMBA-induced hormone-dependent mammary carcinoma tumors in rats at 4.5 mg; format: functional; how it was run: as §6
Rattus norvegicus [9] = organism: Rattus norvegicus; assay: Initial tumor number of DMBA-induced hormone-dependent mammary carcinoma in rats at 2.25 mg; format: functional; how it was run: as §6
[10] = target: T1, Estrogen receptor (Mus musculus); assay: Inhibitory activity in mouse uterine weight test at 0.1 ug; format: functional
How it was run: (§7)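 Antiuterotrophic (Dorfman) assay in immature 20-day-old female NMRI mice, groups of 10. Uterine growth was stimulated with estrone (0.1 μg) and the test compound was given alongside it, sc daily for 3 days in 0.1 mL olive oil. Uteri were taken 24 h after the last dose. Uterine weight is reported as means ± SD and inhibition as % of the estrone-stimulated response.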

Rattus norvegicus [11] = organism: Rattus norvegicus; assay: Number of DMBA-induced hormone-dependent mammary carcinoma tumors in ovariectomised rats; format: functional; how it was run: as §5
Rattus norvegicus [12] = organism: Rattus norvegicus; assay: Percent change in DMBA-induced hormone-dependent mammary carcinoma tumor area at 9 mg after 28 days; format: functional; how it was run: as §6
Rattus norvegicus [13] = organism: Rattus norvegicus; assay: Percent unchanged tumor size of DMBA-induced hormone-dependent mammary carcinoma tumors in ovarectiemised rats; format: functional; how it was run: as §5
Rattus norvegicus [14] = organism: Rattus norvegicus; assay: Percent change in body weight DMBA-induced hormone-dependent mammary carcinoma tumors in rats at 2.25 mg for 7 days; format: functional
Rattus norvegicus [15] = organism: Rattus norvegicus; assay: Percent change in DMBA-induced hormone-dependent mammary carcinoma tumor area at 4.5 mg after 28 days; format: functional; how it was run: as §6
Rattus norvegicus [16] = organism: Rattus norvegicus; assay: Percent change in body weight DMBA-induced hormone-dependent mammary carcinoma tumors in rats at 9 mg for 7 days; format: functional
[17] = target: T1, Estrogen receptor (Mus musculus); assay: Antiestrogenic activity in uterotrophic test in mice at 0 ug; format: functional; how it was run: as §3
Rattus norvegicus [18] = organism: Rattus norvegicus; assay: Complete remission of DMBA-induced hormone-dependent mammary carcinoma tumors in rats at 4.5 mg; format: functional; how it was run: as §1
Rattus norvegicus [19] = organism: Rattus norvegicus; assay: Partial remission of DMBA-induced hormone-dependent mammary carcinoma tumors in rats at 9 mg; format: functional; how it was run: as §6
Rattus norvegicus [20] = organism: Rattus norvegicus; assay: Initial tumor number of DMBA-induced hormone-dependent mammary carcinoma in rats at 9 mg; format: functional; how it was run: as §6
Rattus norvegicus [21] = organism: Rattus norvegicus; assay: Final number of DMBA-induced hormone-dependent mammary carcinoma tumors in rats at 2 mg; format: functional
How it was run: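 Sprague-Dawley rats carrying DMBA-induced, hormone-dependent mammary adenocarcinoma, at least one tumor >140 mm², were placed in groups of ten. Compounds were given sc, with doses in mg/kg: a single daily dose Monday to Thursday and a double dose on Friday. Ovariectomy served as a comparator group. New tumors arising during the test were counted.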

Mus musculus [22] = organism: Mus musculus; assay: Vaginal cornification test in mice at 25 ug; predominant cellular component leucocytes (diestrus); format: functional, organism-based
[23] = target: T1, Estrogen receptor (Mus musculus); assay: Estrogenic activity in uterotrophic test in mice at 24 ug (experiment 2); format: functional; how it was run: as §2
Rattus norvegicus [24] = organism: Rattus norvegicus; assay: Complete remission of DMBA-induced hormone-dependent mammary carcinoma tumors in rats at 1 mg; format: functional; how it was run: as §1
Rattus norvegicus [25] = organism: Rattus norvegicus; assay: Percent unchanged tumor size of DMBA-induced hormone-dependent mammary carcinoma tumors in rats at 1 mg; format: functional
[26] = target: T1, Estrogen receptor (Mus musculus); assay: Inhibitory activity in mouse uterine weight test at 25 ug (experiment 2); format: functional; how it was run: as §7
[27] = target: T1, Estrogen receptor (Mus musculus); assay: Antiestrogenic activity in uterotrophic test in mice at 500 ug (experiment 2); format: functional; how it was run: as §3
[28] = target: T1, Estrogen receptor (Mus musculus); assay: Estrogenic activity in uterotrophic test in mice at 800 ug (experiment 2); format: functional; how it was run: as §4
[29] = target: T1, Estrogen receptor (Mus musculus); assay: Inhibitory activity in mouse uterine weight test at 50 ug (experiment 2); format: functional; how it was run: as §7
Rattus norvegicus [30] = organism: Rattus norvegicus; assay: Initial tumor number of DMBA-induced hormone-dependent mammary carcinoma in rats at 2 mg; format: functional; how it was run: as §6
[31] = target: T1, Estrogen receptor (Mus musculus); assay: Antiestrogenic activity in uterotrophic test in mice at 25 ug (experiment 2); format: functional; how it was run: as §3
Mus musculus [32] = organism: Mus musculus; assay: Predominant components of vaginal smear at a compound concentration of 500 ug was determined using vaginal cornification test; leucocytes (</= 50%), nucleated and cornified, nucleated cellscharacteristic of antiestrogens; format: functional, organism-based
Rattus norvegicus [33] = organism: Rattus norvegicus; assay: Partial remission of DMBA-induced hormone-dependent mammary carcinoma tumors in rats at 4 mg; format: functional; how it was run: as §6
Rattus norvegicus [34] = organism: Rattus norvegicus; assay: Percent change in body weight DMBA-induced hormone-dependent mammary carcinoma tumors in rats at 4 mg for 7 days; format: functional
[35] = target: T1, Estrogen receptor (Mus musculus); assay: Inhibitory activity in mouse uterine weight test at 5 ug (experiment 1); format: functional; how it was run: as §7

In the case of `CCCC(c1cccc(O)c1)C(CCC)c1cccc(O)c1` (stereo not given), the Tumors (Rattus norvegicus [1]) is reported as 90%, the Tumors (Rattus norvegicus [2]) is reported as 36% and the Effect [3] is reported as 13.6. It also gave an Effect [4] of 25.9, an Effect [5] of 28.7 and a Change (Rattus norvegicus [6]) of -99%. The No. of tumors (Rattus norvegicus [7]) was 16, the Tumors (Rattus norvegicus [8]) was 14% and the No. of tumors (Rattus norvegicus [9]) was 22. For the same compound, the inhibition [10] was 5%, the No. of tumors (Rattus norvegicus [11]) was 2 and the Change (Rattus norvegicus [12]) was -24%. For the same compound, the Tumors (Rattus norvegicus [13]) was 0%, the Change (Rattus norvegicus [14]) was 0.4% and the Change (Rattus norvegicus [15]) was 109%. The Change (Rattus norvegicus [16]) was -2.7%, the Effect [17] was 9.9 and the Tumors (Rattus norvegicus [18]) was 23%. It also gave a Tumors (Rattus norvegicus [19]) of 22% and a No. of tumors (Rattus norvegicus [20]) of 22.

With `CCC(c1cccc(O)c1)C(CC)c1cccc(O)c1` (stereo in doubt; 20) the No. of tumors (Rattus norvegicus [21]) was 23, the Activity (Mus musculus [22]) was “inactive” and the Effect [23] was 18.5. The Tumors (Rattus norvegicus [24]) was 21%, the Tumors (Rattus norvegicus [25]) was 35% and the inhibition [26] was 48%. For the same compound, the Effect [27] was 30.9, the Effect [28] was 30.8 and the inhibition [29] was 47%. For the same compound, the No. of tumors (Rattus norvegicus [30]) was 30, the Effect [31] was 28.1 and the Activity (Mus musculus [32]) was “Weak activity”. The Tumors (Rattus norvegicus [33]) was 25%, the Change (Rattus norvegicus [34]) was -5.3% and the inhibition [35] was 53%.
